Measurements taken from PMC11525735 (ACS Omega, 2024).

Assays:
MDA-MB-231 cells = experiment: In vitro fluorescence imaging of Cy5.5-A11; format: cell-based; details: 6 h
Summary of the method: (§1)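 Cells (5×10^4; kept in DMEM or RPMI-1640 with 10% FBS) were plated in chamber slides and cultured 24 h. They were then exposed to 10 nM Cy5.5-labelled test peptide at 37 °C for 6 h; blocking wells also received 1 μM unlabelled peptide. After three PBS washes, cells were fixed in 4% paraformaldehyde for 20 min and DAPI-stained. Images were taken by laser confocal microscopy.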

H460 cells = experiment: In vitro fluorescence imaging of Cy5.5-A11; format: cell-based; details: 6 h
Summary of the method: as §1

A375 cells = experiment: In vitro fluorescence imaging of Cy5.5-A11; format: cell-based; details: 6 h
Summary of the method: as §1

MDA-MB-231 xenografts = experiment: In vivo NIF whole-body imaging of tumor-bearing mice; parameters: species or system BALB/c nu/nu nude mice; details: MDA-MB-231 xenograft, 1 nM Cy5.5-A11 i.v.
Summary of the method: (§2)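 Five-week-old female nude mice carried right-shoulder subcutaneous xenografts (5×10^6 cells). At 100 mm³, 1 nM Cy5.5-labelled test peptide was given i.v. (n = 3). Whole-body NIR imaging followed at 0.5, 1, 2, 3, 4, 5, 6 and 24 h p.i. with a Cy5.5 filter set, 1 s exposure, f/stop 4 and fixed illumination, in p/s/cm²/sr. Tumour-to-muscle ratio came from ROI mean intensities; mean ± SD.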

H460 xenografts = experiment: as above; parameters: species or system BALB/c nu/nu nude mice; details: H460 xenograft, 1 nM Cy5.5-A11 i.v.
Summary of the method: as §2

A375 xenografts = experiment: as above; parameters: species or system BALB/c nu/nu nude mice; details: A375 xenograft, 1 nM Cy5.5-A11 i.v.
Summary of the method: as §2

[1] = system: MDA-MB-231 tumor-bearing mice; experiment: Ex vivo biodistribution study; format: in vivo, BALB/c nu/nu nude mice; details: 4 h p.i.
Summary of the method: (§3)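 Five-week-old female nude mice carried subcutaneous right-shoulder xenografts (5×10^6 cells), including xenografts from stable shRNA PD-L1-knockdown lines. At 100 mm³ tumour volume, mice received 1 nM Cy5.5-labelled test peptide i.v., with or without 1 μM unlabelled peptide (n = 3). Mice were killed at 4 h p.i. Tumour, brain, heart, lung, liver, stomach, intestine, spleen, kidney and muscle were imaged ex vivo through a Cy5.5 filter set. Average fluorescence per specimen was taken by ROI; mean ± SD.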

H460 tumor-bearing mice = experiment: Ex vivo biodistribution study; format: in vivo, BALB/c nu/nu nude mice; details: 4 h p.i.
Summary of the method: as §3

A375 tumor-bearing mice = experiment: Ex vivo biodistribution study; format: in vivo, BALB/c nu/nu nude mice; details: 4 h p.i.
Summary of the method: as §3

PD-L1 = details: various cancer cells; cited from earlier work
[2] = 0.5-6 h p.i., ROI analysis, n = 3

Cy5.5-EYVQTVKSSKG [Cy5.5-A11]
fluorescent signal of cells, blocking with unlabeled A11 (MDA-MB-231 cells; MDA-MB-231, 10 nM Cy5.5-A11 + 1 μM unlabeled A11, 37 °C, confocal microscopy): successfully blocked
fluorescent signal of cells (MDA-MB-231 cells; MDA-MB-231, 10 nM Cy5.5-A11, 37 °C, laser confocal microscopy, nonblocking): robust fluorescent signal
fluorescent signal in PD-L1 knockdown versus shNC control cells (MDA-MB-231 cells; MDA-MB-231 stable PD-L1 shRNA knockdown and shNC control, 10 nM Cy5.5-A11, 37 °C, confocal microscopy): seen in shNC control cells but not PD-L1 knockdown cancer cells
fluorescent signal of cells, blocking with unlabeled A11 (H460 cells; H460, 10 nM Cy5.5-A11 + 1 μM unlabeled A11, 37 °C, confocal microscopy): successfully blocked
fluorescent signal of cells (H460 cells; H460, 10 nM Cy5.5-A11, 37 °C, laser confocal microscopy, nonblocking): robust fluorescent signal
fluorescent signal in PD-L1 knockdown versus shNC control cells (H460 cells; H460 stable PD-L1 shRNA knockdown and shNC control, 10 nM Cy5.5-A11, 37 °C, confocal microscopy): seen in shNC control cells but not PD-L1 knockdown cancer cells
fluorescent signal of cells, blocking with unlabeled A11 (A375 cells; A375, 10 nM Cy5.5-A11 + 1 μM unlabeled A11, 37 °C, confocal microscopy): successfully blocked
fluorescent signal of cells (A375 cells; A375, 10 nM Cy5.5-A11, 37 °C, laser confocal microscopy, nonblocking): robust fluorescent signal
fluorescent signal in PD-L1 knockdown versus shNC control cells (A375 cells; A375 stable PD-L1 shRNA knockdown and shNC control, 10 nM Cy5.5-A11, 37 °C, confocal microscopy): seen in shNC control cells but not PD-L1 knockdown cancer cells
tumor-to-muscle fluorescence signal ratio (MDA-MB-231 xenografts; [2]): High
tumor-specific fluorescence signal at 24 h p.i. (MDA-MB-231 xenografts; 24 h p.i.): distinctly visible
time of peak tumor-specific fluorescence signal (MDA-MB-231 xenografts; n = 3): 2 h p.i.
tumor-to-muscle fluorescence signal ratio (H460 xenografts; [2]): High
tumor-specific fluorescence signal at 24 h p.i. (H460 xenografts; 24 h p.i.): distinctly visible
time of peak tumor-specific fluorescence signal (H460 xenografts; n = 3): 2 h p.i.
tumor-to-muscle fluorescence signal ratio (A375 xenografts; [2]): High
tumor-specific fluorescence signal at 24 h p.i. (A375 xenografts; 24 h p.i.): distinctly visible
time of peak tumor-specific fluorescence signal (A375 xenografts; n = 3): 2 h p.i.
ex vivo uptake in the xenografts with excessive unlabeled A11 ([1]; MDA-MB-231, blocking group, 1 nM Cy5.5-A11 + 1 μM unlabeled A11 i.v.): obviously reduced
ex vivo uptake of the probe in the xenografts ([1]; MDA-MB-231, nonblocking group, 1 nM Cy5.5-A11 i.v., ex vivo fluorescence, ROI): significant uptake
ex vivo fluorescent signal in xenografts of cancer cells with PD-L1 knockdown ([1]; PD-L1 knockdown MDA-MB-231, 1 nM Cy5.5-A11 i.v.): dramatically decreased
ex vivo uptake in the xenografts with excessive unlabeled A11 (H460 tumor-bearing mice; H460, blocking group, 1 nM Cy5.5-A11 + 1 μM unlabeled A11 i.v.): obviously reduced
ex vivo uptake of the probe in the xenografts (H460 tumor-bearing mice; H460, nonblocking group, 1 nM Cy5.5-A11 i.v., ex vivo fluorescence, ROI): significant uptake
ex vivo fluorescent signal in xenografts of cancer cells with PD-L1 knockdown (H460 tumor-bearing mice; PD-L1 knockdown H460, 1 nM Cy5.5-A11 i.v.): dramatically decreased
ex vivo uptake in the xenografts with excessive unlabeled A11 (A375 tumor-bearing mice; A375, blocking group, 1 nM Cy5.5-A11 + 1 μM unlabeled A11 i.v.): obviously reduced
ex vivo uptake of the probe in the xenografts (A375 tumor-bearing mice; A375, nonblocking group, 1 nM Cy5.5-A11 i.v., ex vivo fluorescence, ROI): significant uptake
organ uptake (biodistribution) (A375 tumor-bearing mice; A375 tumor-bearing mice, three groups (nonblocking, blocking, PD-L1 KD), ex vivo fluorescence, ROI): higher in the liver and kidney than that in other organs
ex vivo fluorescent signal in xenografts of cancer cells with PD-L1 knockdown (A375 tumor-bearing mice; PD-L1 knockdown A375, 1 nM Cy5.5-A11 i.v.): dramatically decreased

EYVQTVKSSKG [A11]
action on PD-L1 (PD-L1): binds and degrades PD-L1
